Laboratory results published in the M2OR odorant receptor database.

System: T1, A0A140T8K0
T1 sequence (whole entry): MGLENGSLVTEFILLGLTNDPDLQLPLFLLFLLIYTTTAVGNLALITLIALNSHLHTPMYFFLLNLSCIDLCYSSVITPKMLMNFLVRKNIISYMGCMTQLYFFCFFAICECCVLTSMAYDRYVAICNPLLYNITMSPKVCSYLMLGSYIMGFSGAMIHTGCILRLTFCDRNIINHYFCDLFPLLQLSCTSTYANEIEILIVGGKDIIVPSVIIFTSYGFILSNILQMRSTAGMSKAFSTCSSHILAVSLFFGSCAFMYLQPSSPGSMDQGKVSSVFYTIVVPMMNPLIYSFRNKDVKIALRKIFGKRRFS
Settings: stereoisomer not certain
Summary of the method: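 Transient luciferase assays in mammalian cell lines were common, though methods varied by source. The values come from published papers and their supplementary material, with extra details from the original authors when needed. Responsive refers to a measured signal the original authors judged statistically different from baseline, and non-responsive (inactive) to the remainder.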
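Also: active if original authors judged signal statistically different from baseline.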

Structure (SMILES) | odorant receptor agonist call
CC(C)CS | inactive
CC(=O)OCCc1ccccc1 | inactive
CCCO | inactive
CCSSCC | inactive
C=C(C)C1CCC(C)C(O)C1 (stereo unspecified) | inactive
O=C([O-])CCCCCCCC(=O)[O-].[H+].[H+] | inactive
OCCCCCCCCCO | inactive
COc1nccnc1C | inactive
C=CC(=C)CCC=C(C)C | inactive
CCCCCC(C)O (stereo unspecified) | inactive
CCCCCCCCOC=O | active
CCCCCCCCCC=CC=O | inactive
C=C(CC)CCCC(C)(C)O | inactive
OCC=Cc1ccccc1 | inactive
CCCCCC=CCCC=O | inactive
CC(=O)C=CC1=C(C)CCCC1(C)C | inactive
COc1ccccc1 | inactive
CCOC(=O)C(C)CC (stereo unspecified) | inactive

Structure (SMILES) | odorant receptor agonist call
C=C(C)C1CC=C(C)CC1 (stereo unspecified) | inactive
C=C1C2CCC(C2)C1(C)C (stereo unspecified) | inactive
CSSSC | inactive
CCCCCCCOC(=O)C(C)C | inactive
CC=CC(=O)C1=C(C)CCCC1(C)C | inactive
O=C(OCc1ccccc1)c1ccccc1O | inactive
c1ccc2ncccc2c1 | inactive
C1CCOCC1 | inactive
CC(C)CCN | inactive
CC=C(C)C=O | inactive
CCCC(C)C(=O)OCC (stereo unspecified) | inactive
CC1CCC(C(C)C)C(=O)C1 (stereo unspecified) | inactive
CC(=O)OC1(C)CCC23CC1C(C)(C)C2CCC3C (stereo unspecified) | inactive
CCCCCOC(=O)CCC | inactive
CCCCCCC=CC=O | inactive
C=C(C)C1CCC2(C)OC2C1 (stereo unspecified) | inactive
COC(OC)c1ccccc1 | inactive
CC=Cc1ccc(OC)cc1 | inactive
